ChEMBL document CHEMBL1123430, “Potential tumor- or organ-imaging agents. 26. Polyiodinated 2-substituted triacylglycerols as hepatographic agents” (J Med Chem, 1986)

Key:
[1] = system: Rattus norvegicus; assay: Distribution of radioactivity of radiolabeled compound in kidney of female rats 30 minutes after intravenous administration; format: ADME, organism-based; conditions: in vivo, 0.5 h
[2] = system: Rattus norvegicus; assay: Percentage […]/CH3OH extract of the radiolabeled compound in rat liver 5 minutes after iv administration; format: functional
Procedure, shortened: (§1)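 Liver and plasma were taken at 5 or 30 min. Plasma was extracted by a modified Folch procedure, and liver was homogenized and extracted. Extracts were run on TLC in hexane/ethyl acetate (5:2) for esters or THF/hexane (1:1) for acids, with unlabeled compound as reference. Plates were cut into 1-cm strips and counted. Values are percent ± SEM, n = 3-5.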

[3] = system: Rattus norvegicus; assay: Percentage parent compound in rat plasma 5 minutes after iv administration of the radiolabeled compound by thin-layer chromatography; format: functional; procedure, shortened: as §1
[4] = system: Rattus norvegicus; assay: Percentage […]/CH3OH extract of the radiolabeled compound in rat plasma 30 minutes after iv administration; format: functional; procedure, shortened: as §1
[5] = system: Rattus norvegicus; assay: Polyacrylamide Gel Electrophoresis (PAGE) analysis of rat plasma 30 minutes after intravenous administration of radiolabeled compound in high density lipoprotein; format: functional, organism-based
Procedure, shortened: (§2)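 Gels were sectioned and counted in a γ counter. Radioactivity in each band (stacking gel, LDL, HDL, albumin, below albumin) is expressed as a percentage of the total radioactivity applied to the gel, ± SEM, n = 3-5.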

[6] = system: Rattus norvegicus; assay: Polyacrylamide Gel Electrophoresis (PAGE) analysis of rat plasma 30 minutes after intravenous administration of radiolabeled compound (below albumin); format: functional, organism-based; procedure, shortened: as §2
[7] = system: Rattus norvegicus; assay: Polyacrylamide Gel Electrophoresis (PAGE) analysis of rat plasma 5 minutes after intravenous administration of radiolabeled compound in stacking gel; format: functional, organism-based
Procedure, shortened: (§3)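 ¹²⁵I-labeled compound, radioiodinated by exchange in a pivalic acid melt, solubilized in normal saline with Tween 20 and given iv to adult female Sprague–Dawley rats (200–250 g), 5–30 μCi/animal, 3–4 rats per time point. Plasma was run on polyacrylamide gels. Gels were sectioned and gamma counted. Radioactivity per band (stacking gel, LDL, HDL, albumin, below albumin) is given as % of total applied; mean ± SEM, n = 3-5.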

[8] = system: Rattus norvegicus; assay: Polyacrylamide Gel Electrophoresis (PAGE) analysis of rat plasma 5 minutes after intravenous administration of radiolabeled compound in high density lipoprotein; format: functional, organism-based; procedure, shortened: as §3
[9] = system: Rattus norvegicus; assay: Distribution of radioactivity of radiolabeled compound in lung of female rats 5 minutes after intravenous administration; format: ADME, organism-based; conditions: in vivo
[10] = system: Rattus norvegicus; assay: Percentage parent compound in rat liver 5 minutes after iv administration of the radiolabeled compound by thin-layer chromatography; format: functional; procedure, shortened: as §1
[11] = system: Rattus norvegicus; assay: Distribution of radioactivity of radiolabeled compound in kidney of female rats 5 minutes after intravenous administration; format: ADME, organism-based; conditions: in vivo
[12] = system: Rattus norvegicus; assay: Percentage […]/CH3OH extract of the radiolabeled compound in rat plasma 5 minutes after iv administration; format: functional; procedure, shortened: as §1
[13] = system: Rattus norvegicus; assay: Distribution of radioactivity of radiolabeled compound in heart of female rats 30 minutes after intravenous administration; format: ADME, organism-based; conditions: in vivo, 0.5 h
[14] = system: Rattus norvegicus; assay: Percentage parent compound in rat plasma 30 minutes after iv administration of the radiolabeled compound by thin-layer chromatography; format: functional; procedure, shortened: as §1
[15] = system: Rattus norvegicus; assay: Distribution of radioactivity of radiolabeled compound in lung of female rats 30 minutes after intravenous administration; format: ADME, organism-based; conditions: in vivo, 0.5 h
[16] = system: Rattus norvegicus; assay: Polyacrylamide Gel Electrophoresis (PAGE) analysis of rat plasma 30 minutes after intravenous administration of radiolabeled compound concentration in stacking gel; format: functional, organism-based; procedure, shortened: as §2
[17] = system: Rattus norvegicus; assay: Polyacrylamide Gel Electrophoresis (PAGE) analysis of rat plasma 5 minutes after intravenous administration of radiolabeled compound (below albumin ); format: functional, organism-based; procedure, shortened: as §3
[18] = system: Rattus norvegicus; assay: Percentage […]/CH3OH extract of the radiolabeled compound in rat liver 30 minutes after iv administration; format: functional; procedure, shortened: as §1
[19] = system: Rattus norvegicus; assay: Percentage parent compound in rat liver 30 minutes after iv administration of the radiolabeled compound by thin-layer chromatography; format: functional; procedure, shortened: as §1
[20] = system: Rattus norvegicus; assay: Polyacrylamide Gel Electrophoresis (PAGE) analysis of rat plasma 5 min after intravenous administration of radiolabeled compound in albumin; format: functional, organism-based; procedure, shortened: as §2
[21] = system: Rattus norvegicus; assay: Polyacrylamide Gel Electrophoresis (PAGE) analysis of rat plasma 5 minutes after intravenous administration of radiolabeled compound in low-density lipoprotein; format: functional, organism-based; procedure, shortened: as §3
[22] = system: Rattus norvegicus; assay: Distribution of radioactivity of radiolabeled compound in blood of female rats 30 minutes after intravenous administration; format: ADME, organism-based; conditions: in vivo, 0.5 h
[23] = system: Rattus norvegicus; assay: Polyacrylamide Gel Electrophoresis (PAGE) analysis of rat plasma 30 min after intravenous administration of radiolabeled compound in albumin; format: functional, organism-based; procedure, shortened: as §2
[24] = system: Rattus norvegicus; assay: Distribution of radioactivity of radiolabeled compound in blood of female rats 5 minutes after intravenous administration; format: ADME, organism-based; conditions: in vivo
[25] = system: Rattus norvegicus; assay: Polyacrylamide Gel Electrophoresis (PAGE) analysis of rat plasma 30 minutes after intravenous administration of radiolabeled compound in low-density lipoprotein; format: functional, organism-based; procedure, shortened: as §2
[26] = system: Rattus norvegicus; assay: Distribution of radioactivity of radiolabeled compound in liver of female rats 5 minutes after intravenous administration; format: ADME, organism-based; conditions: in vivo
[27] = system: Rattus norvegicus; assay: Distribution of radioactivity of radiolabeled compound in heart of female rats 5 minutes after intravenous administration; format: ADME, organism-based; conditions: in vivo
[28] = system: Rattus norvegicus; assay: Distribution of radioactivity of radiolabeled compound in liver of female rats 30 minutes after intravenous administration; format: ADME, organism-based; conditions: in vivo, 0.5 h
[29] = system: Rattus norvegicus; assay: Polyacrylamide Gel Electrophoresis (PAGE) analysis of rat plasma 30 minutes after intravenous administration of radiolabeled compound concentration of stacking gel; format: functional, organism-based; procedure, shortened: as §2
[30] = system: Rattus norvegicus; assay: Polyacrylamide Gel Electrophoresis (PAGE) analysis of rat plasma 5 min after intravenous administration of radiolabeled compound in low-density lipoprotein; format: functional, organism-based; procedure, shortened: as §3
[31] = system: Rattus norvegicus; assay: Polyacrylamide Gel Electrophoresis (PAGE) analysis of rat plasma 30 min after intravenous administration of radiolabeled compound in low-density lipoprotein; format: functional, organism-based; procedure, shortened: as §2
[32] = system: Rattus norvegicus; assay: Polyacrylamide Gel Electrophoresis (PAGE) analysis of rat plasma 30 min after intravenous administration of radiolabeled compound at concentration of high density; format: functional, organism-based; procedure, shortened: as §2
[33] = system: Rattus norvegicus; assay: Polyacrylamide Gel Electrophoresis (PAGE) analysis of rat plasma 5 minutes after intravenous administration of radiolabeled compound (below albumin); format: functional, organism-based; procedure, shortened: as §3
[34] = system: Rattus norvegicus; assay: Polyacrylamide Gel Electrophoresis (PAGE) analysis of rat plasma 30 minutes after intravenous administration of radiolabeled compound in albumin; format: functional, organism-based; procedure, shortened: as §2
[35] = system: Rattus norvegicus; assay: Polyacrylamide Gel Electrophoresis (PAGE) analysis of rat plasma 30 minutes after intravenous administration of radiolabeled compound (below albumin ); format: functional, organism-based; procedure, shortened: as §2
[36] = system: Rattus norvegicus; assay: Polyacrylamide Gel Electrophoresis (PAGE) analysis of rat plasma 5 min after intravenous administration of radiolabeled compound (below albumin); format: functional, organism-based; procedure, shortened: as §2
[37] = system: Rattus norvegicus; assay: Polyacrylamide Gel Electrophoresis (PAGE) analysis of rat plasma 30 min after intravenous administration of radiolabeled compound (below albumin); format: functional, organism-based; procedure, shortened: as §2
[38] = system: Rattus norvegicus; assay: Distribution of radioactivity of radiolabeled compound in heart of female rats 30 minutes after intravenous administration at; format: ADME, organism-based; conditions: in vivo, 0.5 h
[39] = system: Rattus norvegicus; assay: Polyacrylamide Gel Electrophoresis (PAGE) analysis of rat plasma 30 min after intravenous administration of radiolabeled compound in stacking gel; format: functional, organism-based; procedure, shortened: as §2

CCCCCCCCCCCCCCCC(=O)OCC(COC(=O)CCCCCCCCCCCCCCC)OC(=O)Cc1c(I)cc(I)c(N)c1I
Dose [1]: 0.87%
Activity [2]: 91.2%
Activity [3]: 97.7%
Activity [4]: 81.5%
Concentration [5]: 53.4%
Concentration [6]: 0.5
Concentration [7]: 9%
Concentration [8]: 50.5
Dose [9]: 1.41%
Activity [10]: 91.7%
Dose [11]: 0.93%
Activity [12]: 89.4%
Dose [13]: 0.68%
Activity [14]: 91.9%
Dose [15]: 1.34%
Concentration [16]: 3%
Concentration [17]: 3.2
Activity [18]: 83.1%
Activity [19]: 89%
Concentration [20]: 3.3
Concentration [21]: 34%
Dose [22]: 6.5%
Concentration [23]: 1.9
Dose [24]: 6.23%
Concentration [25]: 41.2%
Dose [26]: 2.96%
Dose [27]: 0.63%
Dose [28]: 4%

CCCCCCCCCCCCCCCC(=O)OCC(COC(=O)CCCCCCCCCCCCCCC)OC(=O)C(CC)Cc1c(I)cc(I)c(N)c1I (stereo not given)
Dose [1]: 0.65%
Activity [2]: 84.4%
Activity [4]: 92.2%
Concentration [7]: 4.6%
Concentration [29]: 7.1
Concentration [8]: 52.6
Dose [9]: 1.15%
Concentration [30]: 35.1
Dose [11]: 0.65%
Activity [12]: 85.7%
Dose [13]: 1.92%
Concentration [31]: 27.5
Dose [15]: 0.97%
Concentration [17]: 3
Activity [18]: 79.7%
Concentration [20]: 4.4
Concentration [32]: 54.1
Dose [22]: 3.73%
Concentration [33]: 3
Concentration [23]: 5.4
Dose [24]: 6.04%
Dose [26]: 2.16%
Dose [27]: 0.6%
Dose [28]: 4.6%

Nc1c(I)cc(I)c(CCCCCCCCCCCCCCCCC(=O)O)c1I
Dose [1]: 1.01%
Concentration [34]: 60.6
Concentration [5]: 18.5%
Concentration [7]: 5.2%
Concentration [29]: 7.6
Concentration [8]: 26.6
Dose [9]: 1.11%
Dose [11]: 0.48%
Dose [13]: 1.01%
Dose [15]: 0.84%
Concentration [35]: 10%
Concentration [20]: 60
Concentration [21]: 4.7%
Dose [22]: 1.23%
Concentration [33]: 3.5
Dose [24]: 2.25%
Concentration [25]: 3.2%
Dose [26]: 6.3%
Dose [27]: 1.06%
Dose [28]: 4.37%

CCCCCCCCCCCCCCCC(=O)OCC(COC(=O)CCCCCCCCCCCCCCC)OC(=O)CCCCCCCCCCCCCCCCc1c(I)cc(I)c(N)c1I
Dose [1]: 1.29%
Activity [2]: 44.3%
Activity [3]: 32.6%
Activity [4]: 71.3%
Concentration [5]: 27%
Concentration [7]: 4.6%
Concentration [8]: 48.1
Dose [9]: 3.16%
Activity [10]: 24%
Dose [11]: 0.42%
Activity [12]: 83.8%
Activity [14]: 23.8%
Concentration [31]: 8.6
Dose [15]: 1.72%
Activity [18]: 47.2%
Activity [19]: 40.8%
Concentration [20]: 32.1
Concentration [21]: 12.6%
Dose [22]: 1.42%
Concentration [23]: 44.6
Dose [24]: 2.5%
Dose [26]: 4.07%
Dose [27]: 0.49%
Concentration [36]: 2.7
Concentration [37]: 9
Dose [38]: 0.74%
Concentration [39]: 10.9
Dose [28]: 5.97%
